# Data from ChEMBL document CHEMBL1141950, “Rapamycin analogs with reduced systemic exposure” (Bioorg Med Chem Lett, 2005).
# Tests used:
# [1] = Oral bioavailability in male Sprague-Dawley rat administered with 2.5 mg/kg, po; format: ADME, organism-based; conditions: in vivo
# Rattus norvegicus [2] = species on record: Rattus norvegicus; assay: Efficacy in T-cell mediated inflammatory response by delayed type hypersensitivity model in Sprague-Dawley rat; format: functional
# T-cell [3] = assay: T-cell antiproliferative activity in human mixed lymphocyte reaction; format: functional, cell-based
# Method in brief: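 Human mixed lymphocyte reaction carried out in serum-containing medium; IC50 given as mean ± SEM for n determinations.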
# [4] = AUC in male Sprague-Dawley rat administered with 2.5 mg/kg, po; format: ADME, organism-based; set-up: dose 2.5 mg/kg, route oral; conditions: plasma
# [5] = Tmax in male Sprague-Dawley rat administered with 2.5 mg/kg, po; format: ADME, organism-based; set-up: dose 2.5 mg/kg, route oral; conditions: in vivo
# Rattus norvegicus [6] = species on record: Rattus norvegicus; assay: Efficacy in T-cell mediated adjuvant arthritis model in Lewis rat; format: functional
# [7] = Half life in human in a multiple dose escalation study; format: ADME, organism-based; conditions: in vivo
# T-cell [8] = assay: Antiproliferative activity in Lewis rat lymph node cells in rat mixed lymphocyte reaction; format: functional, cell-based
# Method in brief: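 Rat mixed lymphocyte reaction run serum free: Lewis rat lymph node cells (responders) stimulated by Brown–Norway splenocytes; IC50 reported as mean ± SEM of n determinations.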
# [9] = Cmax in male Sprague-Dawley rat administered with 2.5 mg/kg, po; format: ADME, organism-based; set-up: dose 2.5 mg/kg, route oral; conditions: in vivo
# Rattus norvegicus [10] = species on record: Rattus norvegicus; assay: Efficacy in CD4+ T-cell mediated experimental autoimmune encephalomyelitis model in Lewis rat; format: functional
# Method in brief: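 Rat EAE induced by subcutaneous injection of homogenized isologous spinal cord in modified complete Freund's adjuvant; value reported with range and n.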
# [11] = Half life in male Sprague-Dawley rat administered with 2.5 mg/kg, po; format: ADME, organism-based; set-up: dose 2.5 mg/kg, route oral; conditions: in vivo
Structure (SMILES),bioavailability [1] [%],ED50 (Rattus norvegicus [2]) [mg/kg],IC50 (T-cell [3]) [nM],AUC [4] [ng·h/mL],Tmax [5] [h],ED50 (Rattus norvegicus [6]) [mg/kg],half-life [7] [h],IC50 (T-cell [8]) [nM],Cmax [9] [ng/mL],ED50 (Rattus norvegicus [10]) [mg/kg],half-life [11] [h]
CO[C@H]1C[C@@H]2CC[C@@H](C)[C@@](O)(O2)C(=O)C(=O)N2CCCC[C@H]2C(=O)O[C@H]([C@H](C)C[C@@H]2CC[C@@H](O)[C@H](OC)C2)CC(=O)[C@H](C)/C=C(\C)[C@@H](O)[C@@H](OC)C(=O)[C@H](C)C[C@H](C)/C=C/C=C/C=C/1C [SIROLIMUS],43.2,0.5,1.6,559,0.5,0.2,63,2600,50.8,0.3,33.4
CO[C@H]1C[C@@H]2CC[C@@H](C)[C@@](O)(O2)C(=O)C(=O)N2CCCC[C@H]2C(=O)O[C@H]([C@H](C)C[C@@H]2CC[C@H](n3ncnn3)[C@H](OC)C2)CC(=O)[C@H](C)/C=C(\C)[C@@H](O)[C@@H](OC)C(=O)[C@H](C)C[C@H](C)/C=C/C=C/C=C/1C,–,2,3.3,–,–,–,–,1500,–,–,–
CO[C@H]1C[C@@H]2CC[C@@H](C)[C@@](O)(O2)C(=O)C(=O)N2CCCC[C@H]2C(=O)O[C@H]([C@H](C)C[C@@H]2CC[C@H](n3cnnn3)[C@H](OC)C2)CC(=O)[C@H](C)/C=C(\C)[C@@H](O)[C@@H](OC)C(=O)[C@H](C)C[C@H](C)/C=C/C=C/C=C/1C [ZOTAROLIMUS],12.1,1.7,2,163,0.4,0.7,25,1400,46.7,1.2,7.9
CO[C@H]1C[C@@H]2CC[C@@H](C)[C@@](O)(O2)C(=O)C(=O)N2CCCC[C@H]2C(=O)OC([C@H](C)C[C@@H]2CC[C@@H](OC(=O)N(C)OC)[C@H](OC)C2)CC(=O)[C@H](C)/C=C(\C)[C@@H](O)[C@@H](OC)C(=O)[C@H](C)C[C@H](C)/C=C/C=C/C=C/1C (stereo not given in full),6.2,0.4,5.9,132,0.4,0.3,–,2500,29.7,0.5,8.7
